The species entered for assay [1] is Homo sapiens. The assay can be described thus: Selectivity ratio of IC50 for FAAH T488A mutant (unknown origin) expressed in human HeLa cells after 2 hrs to IC50 for FAAH (unknown origin) expressed in human HeLa cells transfected with empty vector after 2 hrs. Format: cell-based.
The species named for assay [2] is Homo sapiens. Description: Selectivity ratio of IC50 for FAAH T488A mutant (unknown origin) expressed in human HeLa cells after 18 hrs to IC50 for FAAH (unknown origin) expressed in human HeLa cells transfected with empty vector after 18 hrs. Format: cell-based.
Assay [3] concerns the target T1, Fatty-acid amide hydrolase 1 (Homo sapiens, UniProt O00519, T488A). Description: Inhibition of FAAH T488A mutant (unknown origin) expressed in human HeLa cells using [3H]AEA as substrate after 2 hrs by liquid scintillation counting analysis. Format: cell-based.
Assay [4] concerns the target T2, Fatty-acid amide hydrolase 1 (Homo sapiens, UniProt O00519).
T2 sequence (O00519 whole entry): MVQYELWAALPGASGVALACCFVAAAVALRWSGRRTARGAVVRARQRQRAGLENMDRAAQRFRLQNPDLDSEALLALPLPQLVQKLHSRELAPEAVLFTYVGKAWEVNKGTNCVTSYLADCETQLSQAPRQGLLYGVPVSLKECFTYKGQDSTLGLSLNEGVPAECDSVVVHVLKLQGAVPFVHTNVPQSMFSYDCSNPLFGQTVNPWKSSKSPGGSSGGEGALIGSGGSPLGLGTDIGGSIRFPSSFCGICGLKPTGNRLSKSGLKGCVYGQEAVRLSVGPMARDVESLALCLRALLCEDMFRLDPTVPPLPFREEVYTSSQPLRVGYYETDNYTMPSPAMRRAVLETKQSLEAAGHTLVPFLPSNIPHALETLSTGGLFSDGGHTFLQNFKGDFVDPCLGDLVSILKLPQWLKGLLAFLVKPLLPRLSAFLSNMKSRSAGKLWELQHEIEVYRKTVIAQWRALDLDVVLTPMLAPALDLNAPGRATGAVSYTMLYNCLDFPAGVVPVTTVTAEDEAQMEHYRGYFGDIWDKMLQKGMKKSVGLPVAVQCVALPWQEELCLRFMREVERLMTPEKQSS
The assay can be described thus: Inhibition of FAAH (unknown origin) expressed in human HeLa cells transfected with empty vector using [3H]AEA as substrate after 2 hrs by liquid scintillation counting analysis. Type of assay: cell-based.

The target in assay [5] is T1, Fatty-acid amide hydrolase 1. The assay can be described thus: Inhibition of FAAH T488A mutant (unknown origin) expressed in human HeLa cells using [3H]AEA as substrate after 18 hrs. Format: cell-based.
For assay [6], the target named is T2, Fatty-acid amide hydrolase 1. The assay can be described thus: Inhibition of FAAH (unknown origin) expressed in human HeLa cells using [3H]AEA as substrate after 2 hrs by liquid scintillation counting analysis. Format: cell-based.
Assay [7] has the same target. Description: Inhibition of FAAH (unknown origin) expressed in human HeLa cells using [3H]AEA as substrate after 18 hrs. Type of assay: cell-based.
Assay [8] shares this target. The assay can be described thus: Inhibition of FAAH (unknown origin) expressed in human HeLa cells transfected with empty vector using [3H]AEA as substrate after 18 hrs. Format: cell-based.
The target of assay [9] is T3, Fatty-acid amide hydrolase 1 (Rattus norvegicus, UniProt P97612).
T3 sequence (P97612 whole entry): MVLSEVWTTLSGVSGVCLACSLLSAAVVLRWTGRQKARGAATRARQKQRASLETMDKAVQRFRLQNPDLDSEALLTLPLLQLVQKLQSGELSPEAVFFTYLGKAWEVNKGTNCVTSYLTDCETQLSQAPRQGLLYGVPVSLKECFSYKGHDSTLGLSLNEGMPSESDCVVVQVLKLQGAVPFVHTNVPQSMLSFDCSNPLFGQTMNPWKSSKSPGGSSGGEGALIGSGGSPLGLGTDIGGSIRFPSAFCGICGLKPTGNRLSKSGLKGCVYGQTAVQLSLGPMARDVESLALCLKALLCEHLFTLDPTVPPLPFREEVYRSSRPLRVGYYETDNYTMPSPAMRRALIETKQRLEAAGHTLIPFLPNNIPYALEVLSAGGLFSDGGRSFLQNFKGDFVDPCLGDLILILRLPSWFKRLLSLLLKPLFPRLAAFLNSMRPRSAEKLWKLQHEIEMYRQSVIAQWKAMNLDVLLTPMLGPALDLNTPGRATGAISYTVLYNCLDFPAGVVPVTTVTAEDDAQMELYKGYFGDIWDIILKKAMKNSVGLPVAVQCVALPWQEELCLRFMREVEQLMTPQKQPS
The assay can be described thus: Inhibition of rat brain FAAH using [3H]AEA as substrate. In short, it runs like this: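 Brains (minus cerebella) of adult Wistar or Sprague-Dawley rats homogenized in HEPES/MgCl2 pH 7.0, washed by repeated centrifugation, preincubated 15 min at 37 °C, resuspended in Tris-HCl/EDTA/MgCl2 pH 7.4. 1 µg protein per assay mixed on ice with inhibitor, then 0.5 µM [3H]AEA with fatty acid-free BSA, 10 min at 37 °C. Charcoal/HCl stop, supernatant counted. At least five half-log concentrations, at least 3 experiments.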

T1 sequence (O00519 whole entry T488A): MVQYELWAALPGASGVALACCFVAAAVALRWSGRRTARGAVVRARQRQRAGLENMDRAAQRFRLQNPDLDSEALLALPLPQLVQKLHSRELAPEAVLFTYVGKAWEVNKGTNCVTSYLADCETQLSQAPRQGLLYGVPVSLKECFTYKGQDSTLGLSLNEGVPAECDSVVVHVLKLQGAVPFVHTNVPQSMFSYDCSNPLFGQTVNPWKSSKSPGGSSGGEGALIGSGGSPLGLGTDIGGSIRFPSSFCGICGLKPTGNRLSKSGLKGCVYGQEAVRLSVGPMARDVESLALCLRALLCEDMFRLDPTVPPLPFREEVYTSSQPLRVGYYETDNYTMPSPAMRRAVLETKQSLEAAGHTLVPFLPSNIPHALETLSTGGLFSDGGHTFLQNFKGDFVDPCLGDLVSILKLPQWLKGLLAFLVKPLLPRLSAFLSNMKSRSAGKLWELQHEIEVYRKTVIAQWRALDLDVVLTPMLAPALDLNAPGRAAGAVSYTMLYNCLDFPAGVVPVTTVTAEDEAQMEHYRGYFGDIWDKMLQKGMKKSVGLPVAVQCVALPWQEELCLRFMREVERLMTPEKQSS

With `Cc1cccnc1NC(=O)[C@H](C)c1ccc(-c2ccccc2)c(F)c1`, the Ratio IC50 in the assay filed under Homo sapiens [1] is 0.9 to 3.1; in the assay filed under Homo sapiens [2], 3.5. Further, the IC50 (as a rule, the midpoint of a concentration-inhibition curve) is 2 to 2.3 µM in [3]; 0.65 to 3 µM in assay [4]; 28 µM in [5]; 0.7 µM in [6]; 8.3 µM in assay [7]; 8 µM in assay [8].
The compound `CCCCC/C=C\C/C=C\C/C=C\C/C=C\CCCC(=O)NCCc1c[nH]c2ccc(O)cc12` registered an IC50 in assay [9] of 1.2 µM.

The values are drawn from ChEMBL document CHEMBL4138113, “Novel propanamides as fatty acid amide hydrolase inhibitors” (Eur J Med Chem, 2017).
